The values below come from ChEMBL document CHEMBL1136130, “Synthesis and biological evaluation of gambierol analogues” (Bioorg Med Chem Lett, 2003).

The structures appear in SMILES notation.

The data set is described as follows: Minimal lethal dose of compound expressed as toxicity against male mice (ddY strain) after intraperitoneal administration. The following applies: mouse, in vivo, ip. In a few lines:
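Male ddY mice (12–17 g) received single intraperitoneal injections of HPLC-purified samples suspended in 1% Tween 60 at a range of dose levels. Lethality and neurological signs were observed. The minimal lethal dose is reported in mg/kg.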
Compound `C=CC/C=C\C=C/[C@H]1O[C@H]2C[C@H]3O[C@H]4CC[C@H]5O[C@H]6C[C@@]7(C)O[C@@]8(C)[C@@H](O)C[C@H](CCCO)O[C@@H]8C[C@@H]7O[C@@H]6C[C@@H]5O[C@]4(C)C[C@]3(C)O[C@@H]2CC[C@@H]1O` gave a Min lethal dose greater than 11.9 mg/kg.

In turn, `CCCCC/C=C\[C@H]1O[C@H]2C[C@H]3O[C@H]4CC[C@H]5O[C@H]6C[C@@]7(C)O[C@@]8(C)[C@@H](OCc9ccccc9)C[C@H](CCCOCc9ccccc9)O[C@@H]8C[C@@H]7O[C@@H]6C[C@@H]5O[C@]4(C)C[C@]3(C)O[C@@H]2CC[C@]1(C)O[Si](C)(C)C(C)(C)C` yielded a Min lethal dose greater than 7.6 mg/kg.

Regarding `C[C@@]12O[C@]3(C)C[C@@H]4O[C@@H]5CC[C@@H]6O[C@@H]7C[C@@H]8O[C@H](CO)[C@@H](O)CC[C@H]8O[C@@]7(C)C[C@@]6(C)O[C@H]5C[C@H]4O[C@H]3C[C@H]1O[C@@H](CCCO)C[C@@H]2O`, the Min lethal dose was greater than 18.3 mg/kg.

`CC(=O)OC[C@H]1O[C@H]2C[C@H]3O[C@H]4CC[C@H]5O[C@H]6C[C@@]7(C)O[C@@]8(C)[C@@H](O)C[C@H](CCCO)O[C@@H]8C[C@@H]7O[C@@H]6C[C@@H]5O[C@]4(C)C[C@]3(C)O[C@@H]2CC[C@@H]1OC(C)=O`: the Min lethal dose is greater than 8.2 mg/kg.

For `C=CC/C=C\C=C/[C@H]1O[C@H]2C[C@H]3O[C@H]4CC[C@H]5O[C@H]6C[C@@]7(C)O[C@@]8(C)[C@@H](O)C[C@H](CCCO)O[C@@H]8C[C@@H]7O[C@@H]6C[C@@H]5O[C@]4(C)C[C@]3(C)O[C@@H]2C=C[C@]1(C)O`, the Min lethal dose came out at 0.05 mg/kg.

Compound `C=CC/C=C\C=C/[C@H]1O[C@H]2C[C@H]3O[C@H]4CC[C@H]5O[C@H]6C[C@@]7(C)O[C@@]8(C)[C@@H](O)C[C@H](CCCO)O[C@@H]8C[C@@H]7O[C@@H]6C[C@@H]5O[C@]4(C)C[C@]3(C)O[C@@H]2CC[C@]1(C)O` registered a Min lethal dose of 7.9 mg/kg.

`C=CC/C=C\C=C/[C@H]1O[C@H]2C[C@H]3O[C@H]4CC[C@H]5O[C@H]6C[C@@]7(C)O[C@@]8(C)[C@@H](O)C[C@H](CCCO)O[C@@H]8C[C@@H]7O[C@@H]6C[C@@H]5O[C@]4(C)C[C@]3(C)O[C@@H]2C=C[C@@H]1O` returned a Min lethal dose of 0.34 mg/kg.
